From PubChem BioAssay
Shown are actives, neighbours in structure and some others; about 4.2% of the full set was active somewhere.
Fh CTSL1 inh: Fasciola hepatica cathepsin L1 inhibitors, primary screen, counter-screen for PFM18AAP inhibitor project, biochemical, QFRET, fluorogenic peptide substrate | recombinant F. hepatica cathepsin L1, Z-Leu-Arg-MCA fluorescence | inhibition, % at 5.96 µM | 300,000 compounds, 0.49% hits | AID 1906, 2009;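 active means inhibition above the mean of all tested compounds plus 3 SD, set per screening campaign, cut at about 17% in these data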;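 further: 0% = plate median of test compound wells and 100% = 1 µM Z-Phe-Ala-diazomethylketone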
FXN GAA850 act: FXN promoter activators, primary screen, cell-based, luciferase luminescence, HEK293 lucGAA850; HEK293 lucGAA850 FXN promoter luciferase reporter, 24 h; percent of 10 µM SAHA response; activation, % at 6 µM; 360,000 compounds, 0.56% hits; AID 540364, 2011;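 active means activation above the average of all compounds screened plus 3 SD, cutoff fixed separately per campaign, cut at about 7.5% in these data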;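 further: 0% = DMSO wells and 100% = 10 µM SAHA wells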
HDAC3 inh: HDAC3 deacetylase inhibitors, primary screen, biochemical, fluorescence, cell-free homogeneous; Histone deacetylase 3 (Homo sapiens), O15379; 320,000 compounds, 0.15% hits; AID 2718, 2010; inhibition, % at 8.3 µM; recombinant HDAC3, fluorogenic peptide/trypsin coupled; in the data active means inhibition above about 26%, passing the limit was not always enough
Target sequence (O15379 whole entry, looked up): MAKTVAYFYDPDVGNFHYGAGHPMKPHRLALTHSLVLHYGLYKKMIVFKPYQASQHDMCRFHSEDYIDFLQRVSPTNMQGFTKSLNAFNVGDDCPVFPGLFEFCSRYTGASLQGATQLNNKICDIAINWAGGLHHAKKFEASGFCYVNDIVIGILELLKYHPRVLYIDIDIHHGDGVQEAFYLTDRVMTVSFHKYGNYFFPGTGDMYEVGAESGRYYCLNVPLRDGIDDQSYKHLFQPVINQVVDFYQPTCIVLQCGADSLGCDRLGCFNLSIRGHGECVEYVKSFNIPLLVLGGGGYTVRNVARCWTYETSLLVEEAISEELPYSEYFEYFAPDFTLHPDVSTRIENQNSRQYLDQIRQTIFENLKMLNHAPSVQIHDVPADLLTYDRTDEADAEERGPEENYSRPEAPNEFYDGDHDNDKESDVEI
AHR act: AHR activators, primary screen, cell-based, luminescence, luciferase reporter, human; Aryl hydrocarbon receptor (Homo sapiens), P35869; AHR-responsive luciferase reporter cells; activation, % at 5 µM; 320,000 compounds, 2.5% hits; in the data active means activation above about 47%;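 further: 0% = vehicle wells and 100% = reference agonist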
M18AAP inhibitor: PfM18AAP inhibitors, malaria aminopeptidase, primary screen, biochemical, QFRET, recombinant enzyme; M18 aspartyl aminopeptidase (Plasmodium falciparum 3D7); H-Glu-NHMec fluorogenic cleavage; inhibition, % at 7.35 µM; 290,000 compounds, 1.2% hits; AID 1822, 2009;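 active means inhibition above the campaign mean inhibition over all tested compounds plus 3 SD, cut at about 28% in these data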;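 further: 0% = plate median of test compound wells and 100% = 2 mM ZnCl2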
SENP1 inh: human SENP1 catalytic domain inhibitors, primary screen, biochemical, FRET, uHTS | Sentrin-specific protease 1 (Homo sapiens), Q9P0U3 | recombinant SENP1 catalytic domain, CyPet-SUMO1-YPet FRET cleavage | inhibition, % at 10 µM | 360,000 compounds, 0.21% hits | AID 624204, 2012;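 active means inhibition at least 30% at 10 µM, raw YFP signal under a set limit, fluorescence ratio 0.5 to 1.5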;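 further: 0% = enzyme with DMSO and 100% = no enzyme wells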
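Assay system: hSENP1 catalytic domain, recombinant. Amount: SENP1 enzyme, 20 pM final. Schedule: 50 min reaction, RT, dark. Technique: FRET, CFP and YFP emission. Control set: no-enzyme wells low, DMSO-plus-enzyme wells high control.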
An asterisk follows results filed as active.

Screening COc1ccc(NC(=O)c2sc3nc(N4CCOCC4)c4c(c3c2N)CC(C)(C)OC4)c(OC)c1 returned Fh CTSL1 inh -1, FXN GAA850 act 0, HDAC3 inh -4, AHR act 0, M18AAP inhibitor 31* and SENP1 inh -79.
`Cc1ccc(C)c(S(=O)(=O)N(C)C2(C)CCS(=O)(=O)C2)c1` (stereo unspecified) gave Fh CTSL1 inh 0, FXN GAA850 act 0, HDAC3 inh 0, AHR act 0 and SENP1 inh 2.
NC(=O)c1ccc2c(=O)c(O)c(-c3cc(Cl)c(N)c(Cl)c3)[nH]c2c1 was read as Fh CTSL1 inh 0, FXN GAA850 act 0, HDAC3 inh -4, AHR act 21, M18AAP inhibitor 51* and SENP1 inh 58.
Screening O=C1NC(=S)S/C1=C\c1cc2ccccc2nc1N1CCCCC1 returned Fh CTSL1 inh 1, FXN GAA850 act 0, HDAC3 inh 6, AHR act 9, M18AAP inhibitor -13 and SENP1 inh 76*.
Screening CC1CCC/C(=C\Nc2ccc(O)cc2)C1=O (stereo unspecified) returned Fh CTSL1 inh 0, FXN GAA850 act 2, HDAC3 inh 3, AHR act 7, M18AAP inhibitor 22 and SENP1 inh -5.
Screening CN(C)C(=S)N=Nc1[nH]c2ccccc2c1O returned Fh CTSL1 inh -1, HDAC3 inh 7, AHR act 64* and M18AAP inhibitor 5.
`C#CCNC(=O)/C=C/c1ccc(OC)cc1` gave Fh CTSL1 inh 1, FXN GAA850 act 3, HDAC3 inh 4, AHR act 10, M18AAP inhibitor 1 and SENP1 inh 0.
For O=C(Nc1ccc2c(c1)OCO2)c1ccccn1 the results were FXN GAA850 act 5, HDAC3 inh 4, AHR act 22 and SENP1 inh 0.
Cc1ccc(/C=c2\sc3n(c2=O)CN(c2ccc(Br)cc2)CN=3)o1 was read as Fh CTSL1 inh 3, FXN GAA850 act -1, HDAC3 inh 7, AHR act 15, M18AAP inhibitor 29* and SENP1 inh -4.
For Cc1cc(C)n(-c2nc3ccccc3c(=O)n2OCc2ccc(F)cc2)n1 the results were Fh CTSL1 inh 1, FXN GAA850 act 1, HDAC3 inh 0, AHR act 54*, M18AAP inhibitor 3 and SENP1 inh -6.
O=C1C=C(N2CCCCC2)c2ccccc2C1=O was read as Fh CTSL1 inh 92*, FXN GAA850 act 0, HDAC3 inh -1, AHR act 15 and SENP1 inh -1.
For Cc1ccc2nc(SC(C)C(=O)N3CCCCC3)[nH]c2c1 (stereo unspecified) the results were Fh CTSL1 inh -5, FXN GAA850 act 2, HDAC3 inh -2, AHR act 43, M18AAP inhibitor 4 and SENP1 inh 1.
Screening Nc1ccc2nn(-c3cccc4ccccc34)nc2c1 returned Fh CTSL1 inh -4, FXN GAA850 act -4, HDAC3 inh -5, AHR act 48*, M18AAP inhibitor 2 and SENP1 inh -15.
`CC(=O)c1cccc(NC(=O)Cn2cnc(S(=O)(=O)N3CCCC3)c2)c1` gave Fh CTSL1 inh 0, FXN GAA850 act 1, HDAC3 inh -3, AHR act 2, M18AAP inhibitor -5 and SENP1 inh 2.
For CC(C)c1ccc(NC(=O)C2Cc3c(-c4cccc(F)c4)ccnc3O2)cc1 (stereo unspecified) the results were FXN GAA850 act -6 and SENP1 inh -1.
CC(O)(c1cccc(F)c1)c1nc(/C=C/c2ccccc2)cs1 (stereo unspecified) was read as FXN GAA850 act 1 and SENP1 inh 1.
CC(C)CSc1nc(N)nc2c1ncn2C1OC(CO)C(O)C1O (stereo unspecified) was read as FXN GAA850 act -2 and SENP1 inh 2.
Screening Cc1ccc(C(=O)Nc2cc(Cl)ccc2Oc2ccccc2)cc1[N+](=O)[O-] returned Fh CTSL1 inh 5, FXN GAA850 act 1, HDAC3 inh 3, AHR act 67*, M18AAP inhibitor 1 and SENP1 inh 1.
`COc1cccc(Nc2ncnc3c2cnn3-c2cccc(C)c2)c1` gave Fh CTSL1 inh 6, FXN GAA850 act 3, HDAC3 inh -2, AHR act -7, M18AAP inhibitor -6 and SENP1 inh 1.
COc1ccc(-c2cc3ccccc3cn2)cc1 was read as FXN GAA850 act 2, HDAC3 inh 8, AHR act 51* and SENP1 inh 1.
O=C(OCC(=O)N1CCCC1)c1c(Cl)ccc(Cl)c1Cl was read as Fh CTSL1 inh 2, FXN GAA850 act 2, HDAC3 inh 5, AHR act 37, M18AAP inhibitor -3 and SENP1 inh 1.
Screening N#C/C=C1/NC(=O)c2ccccc2S1 returned Fh CTSL1 inh 1, FXN GAA850 act 3, HDAC3 inh 3, AHR act 0, M18AAP inhibitor 29* and SENP1 inh 29.
`Clc1ccc(-c2cnn3c(-c4ccncc4)ccnc23)cc1` gave Fh CTSL1 inh -4, FXN GAA850 act 5, HDAC3 inh 2, AHR act 72*, M18AAP inhibitor -17 and SENP1 inh 5.
`Fc1ccc(-c2csc(-c3cccnc3)n2)cc1F` gave Fh CTSL1 inh -10, FXN GAA850 act 3, HDAC3 inh 3, AHR act 68*, M18AAP inhibitor 4 and SENP1 inh 0.
`Cc1sc(NC(=O)CCl)c(C(=O)c2ccccc2)c1C` gave Fh CTSL1 inh 53*, FXN GAA850 act -7, HDAC3 inh 3, AHR act 1, M18AAP inhibitor 13 and SENP1 inh 1.
`CC12CCC(C(=O)N(c3nccs3)C1=O)C2(C)C` (stereo unspecified) gave FXN GAA850 act 0 and SENP1 inh 3.
For CCOC(=O)c1c(C)c(-c2ccccc2)n(CC(=O)NCCC(C)C)c1C the results were Fh CTSL1 inh 89*, FXN GAA850 act 0, HDAC3 inh -6, AHR act 6, M18AAP inhibitor 1 and SENP1 inh 1.
